Data: publication PMC3592994 (Hepatology (Baltimore, Md.), 2013)
Structures can show the parent of a compound that is named as a salt.

Assays:
[1] = tested on: Bsep, Mdr2, Ost-β, Sult2a1, Shp, Ntcp; test: Hepatic gene expression in gavaged mice; assay type: in vivo, mouse
Summary of the method: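 Female C57BL6 mice aged 7–8 weeks were gavaged twice daily for 2 days with 200 μL 20% cyclodextrin, 50 mg/kg cholic acid, or cholic acid plus 500 mg/kg test compound. Livers were harvested at 4 pm on day 2 after an 8-h fast, and hepatic gene expression was measured. Data are mean ± SEM, n = 6, by one-way ANOVA.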

[2] = tested on: BSEP, SHP; test: BSEP and SHP gene expression in primary human hepatocytes; assay type: cell-based; details: 50 μM, 24 hours
[3] = tested on: BSEP, SHP, CYP7A1; assay type: cell-based, human; details: 50 μM, 24 hours; for induction of BSEP gene expression: scrambled siRNA group; for repression of CYP7A1 expression: siScramble group; for induction of SHP gene expression: siScrambled group, versus vehicle
[4] = target: T1, FXRα2 (Homo sapiens, UniProt Q96RI1); assay type: cell-based; details: for FXR transactivation relative to vehicle-treated control: 50 μM compound; for FXR transactivation relative to vehicle-treated control / EC50: 24 hours; for EC50: read-out: EC50 of FXR transactivation, agonist mode, 0-100 μM
T1 sequence (Q96RI1 1-472 isoform Q96RI1-2): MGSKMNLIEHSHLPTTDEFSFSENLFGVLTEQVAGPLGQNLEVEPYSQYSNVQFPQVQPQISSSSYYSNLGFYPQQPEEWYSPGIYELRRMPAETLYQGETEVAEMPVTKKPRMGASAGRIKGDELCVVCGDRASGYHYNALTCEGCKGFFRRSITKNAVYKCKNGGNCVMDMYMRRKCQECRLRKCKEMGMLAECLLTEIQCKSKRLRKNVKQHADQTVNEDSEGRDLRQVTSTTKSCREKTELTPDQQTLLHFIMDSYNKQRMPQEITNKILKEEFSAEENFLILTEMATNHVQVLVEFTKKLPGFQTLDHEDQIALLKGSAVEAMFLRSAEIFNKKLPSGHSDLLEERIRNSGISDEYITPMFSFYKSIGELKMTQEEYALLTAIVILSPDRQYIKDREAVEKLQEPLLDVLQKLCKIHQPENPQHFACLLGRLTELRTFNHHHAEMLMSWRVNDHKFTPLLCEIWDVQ
T1 sequence (P19793 1-462 partner): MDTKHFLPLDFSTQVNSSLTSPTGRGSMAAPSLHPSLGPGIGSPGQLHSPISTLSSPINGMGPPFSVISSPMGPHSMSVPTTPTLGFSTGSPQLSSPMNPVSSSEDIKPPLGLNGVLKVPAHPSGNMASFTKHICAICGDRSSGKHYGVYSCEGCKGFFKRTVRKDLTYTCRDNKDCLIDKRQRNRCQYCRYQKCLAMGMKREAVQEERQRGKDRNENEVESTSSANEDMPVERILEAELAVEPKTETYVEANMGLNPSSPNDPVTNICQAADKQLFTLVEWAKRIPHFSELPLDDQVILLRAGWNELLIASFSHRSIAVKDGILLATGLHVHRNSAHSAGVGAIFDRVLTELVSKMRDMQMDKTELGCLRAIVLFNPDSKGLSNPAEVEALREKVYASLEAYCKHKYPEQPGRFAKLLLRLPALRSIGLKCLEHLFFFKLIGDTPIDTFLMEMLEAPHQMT

[5] = target: T2, FXR-LBD (Homo sapiens, UniProt Q96RI1); test: HTRF cofactor; assay type: biochemical; details: for CDCA-mediated recruitment of SRC-1 peptide to FXR-LBD: 9 or 100 μM CDCA, 0-600 μM compound, dose-dependent; for recruitment of SRC-1 peptide to FXR-LBD by compound alone: agonist mode, no CDCA
T2 sequence (Q96RI1 244-472 isoform Q96RI1-2): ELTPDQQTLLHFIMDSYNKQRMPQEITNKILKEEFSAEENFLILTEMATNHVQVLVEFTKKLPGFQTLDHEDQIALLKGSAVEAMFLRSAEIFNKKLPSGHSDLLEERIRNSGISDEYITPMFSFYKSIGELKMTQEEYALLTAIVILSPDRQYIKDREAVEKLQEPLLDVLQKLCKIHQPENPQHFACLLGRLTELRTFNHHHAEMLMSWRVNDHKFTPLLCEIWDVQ

[6] = tested on: FXR-mediated bile acid efflux in Huh7 cells; test: Huh7 3H-taurocholic acid efflux; assay type: cell-based, human
Summary of the method: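 Huh7 cells were pretreated overnight with vehicle or 0.5 μM GW4064 with or without 25–50 μM test compound. Cells were washed for 1.5 h, then ³H-taurocholic acid efflux over 5 min was measured. Data are mean ± SEM, n = 3, by one-way ANOVA.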

[7] = tested on: BSEP; test: BSEP protein western blot in Huh7 cells; assay type: cell-based, human; details: 0.5 μM GW4064, 24 hours
[8] = tested on: FGF19; test: Secreted FGF19 in Huh7 cell culture media; assay type: cell-based, human; details: for levels of secreted FGF19: 0.5 μM GW4064
Summary of the method: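 Huh7 cells were incubated for 24 h with 0.5 μM GW4064 plus 0–100 μM test compound. FGF19 secreted into the culture medium was then assayed. Data are mean ± SEM, n = 3, by one-way ANOVA.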

[9] = Serum PM5S in gavaged mice by UPLC/MSMS; assay type: in vivo, mouse
Summary of the method: (§1)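 Female C57BL6 mice aged 7–8 weeks were orally gavaged twice daily for 2 days (day 1 at 5:30 and 10:30 pm; day 2 at 8:30 am and 1:30 pm). Groups received 200 μL 20% cyclodextrin, 50 mg/kg cholic acid, or cholic acid plus 500 mg/kg test compound. After an 8-h fast, serum was collected at 4 pm on day 2 and analysed by UPLC/MSMS. Data are mean ± SEM, n ≥ 6, by one-way ANOVA.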

[10] = Serum bile acid concentrations in gavaged mice; assay type: in vivo, mouse; details: CA+PM5S co-gavaged mice versus vehicle or CA groups
Summary of the method: as §1

[11] = tested on: BSEP; test: BSEP gene expression in Huh7 cells; assay type: cell-based, human
Summary of the method: (§2)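 Relative mRNA was quantified by qPCR. Data are mean ± SEM, n = 3, by one-way ANOVA against the agonist-alone or vehicle group.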

[12] = tested on: FGF19; test: FGF19 gene expression in Huh7 cells; assay type: cell-based, human; details: 25-100 μM PM5S, 0.5 μM GW4064, 24 hours
Summary of the method: as §2

[13] = tested on: SHP and MDR3; test: SHP and MDR3 gene expression in Huh7 cells; assay type: cell-based, human; details: 0-100 μM PM5S, 0.5 μM GW4064, 24 hours
Summary of the method: as §2

[14] = tested on: primary human hepatocytes; details: primary human hepatocytes ref 19; cited from earlier work
[15] = tested on: NTCP; details: NTCP-transfected Xenopus laevis oocytes ref 19; cited from earlier work
[16] = tested on: BSEP; details: X. laevis oocytes expressing BSEP ref 20; cited from earlier work

## C[C@H](CCC(=O)O)[C@H]1CC[C@H]2[C@@H]3[C@H](O)C[C@@H]4C[C@H](O)CC[C@]4(C)[C@H]3C[C@H](O)[C@]12C [CA, cholic acid, reference compound]
[1]; CA group, 50 mg/kg versus vehicle
  Hepatic gene expression levels of Bsep, Mdr2, Ost-β, and Sult2a1: significantly induced

## C[C@H](CCC(=O)O)[C@H]1CC[C@H]2[C@@H]3[C@H](O)C[C@@H]4C[C@H](O)CC[C@]4(C)[C@H]3CC[C@]12C [CDCA, chenodeoxycholic acid, reference compound]
[2]
  BSEP expression induction: 7.5 fold
[3]
  induction of BSEP gene expression: 390%
  repression of CYP7A1 expression: > 90%
  induction of SHP gene expression: 481%

## C[C@H](O)[C@H]1CC[C@H]2[C@@H]3CC[C@H]4C[C@@H](OS(=O)(=O)[O-])CC[C@]4(C)[C@H]3CC[C@]12C.[Na+] [EPAS, epiallo-pregnanediol 3-sodium sulfate]
[4]
  activity of FXR in presence of CDCA: inhibited
  FXR transactivation relative to vehicle-treated control: 183%
  EC50: 22.6 µM
[5]
  CDCA-mediated recruitment of SRC-1 peptide to FXR-LBD: inhibited
  recruitment of SRC-1 peptide to FXR-LBD by compound alone: unable to induce

## CC(=O)C1CCC2C3CC[C@@H]4C[C@@H](OS(=O)(=O)O)CC[C@]4(C)C3CC[C@]12C (stereo partly drawn) [EPS, epipregnanolone sulfate]
[4]
  activity of FXR in presence of CDCA: inhibited
  FXR transactivation relative to vehicle-treated control: 125%
  EC50: 15.1 µM
[5]
  CDCA-mediated recruitment of SRC-1 peptide to FXR-LBD: inhibited
  recruitment of SRC-1 peptide to FXR-LBD by compound alone: unable to induce

## CC(C)c1onc(-c2c(Cl)cccc2Cl)c1COc1ccc(/C=C/c2cccc(C(=O)O)c2)c(Cl)c1 [GW4064, reference compound]
[6]; 0.5 μM GW4064 overnight, relative to vehicle
  3HTC efflux: significantly increased
[7]; relative to vehicle
  increase in BSEP protein levels: 1.5 fold
[8]; 0.5 μM GW4064, 24 hours
  increase in secreted FGF19: 2.8 fold

## CC(=O)[C@H]1CC[C@H]2[C@@H]3CC[C@H]4C[C@@H](OS(=O)(=O)O)CC[C@]4(C)[C@H]3CC[C@]12C [PM5S, epiallopregnanolone sulfate]
[9]; mice gavaged 50 mg/kg cholic acid + 500 mg/kg PM5S twice daily for 2 days
  Serum PM5S mean concentration ± SEM: 3208.6 ± 1847.1 µM
[9]; mice gavaged 50 mg/kg cholic acid twice daily for 2 days
  Serum PM5S mean concentration ± SEM: 10.7 ± 9.6 µM
[10]
  serum CA levels: significantly raised
[1]; CA+PM5S group compared to CA group
  induction of Bsep and Mdr2 expression: significantly abrogated
[1]; CA+PM5S, CA and vehicle groups
  Shp and Ntcp expression levels: no differences
[6]; cotreated with 25 or 50 μM PM5S, 0.5 μM GW4064
  GW4064-induced increase in 3HTC efflux: abolished
[7]; 10 μM PM5S
  GW4064-mediated BSEP protein expression: inhibited
[7]; 25-100 μM PM5S
  BSEP protein expression: completely abolished
[11]; all PM5S concentrations tested, 50 μM CDCA, 24 hours
  CDCA-mediated BSEP expression: significantly reduced
[11]; increasing PM5S doses (0-100 μM), 0.5 μM GW4064, 24 hours
  GW4064-mediated BSEP gene expression: completely abolished
[8]; 50 μM and 100 μM PM5S
  levels of secreted FGF19: reaching significance
[8]; cotreatment with 10 μM and 25 μM PM5S
  levels of secreted FGF19: trend towards a reduction
[12]
  GW4064-mediated FGF19 gene expression: significantly reduced
[13]
  GW4064-mediated SHP and MDR3 gene expression: significantly abrogated
[2]
  BSEP expression: modestly increased
  SHP expression induction: to a lesser extent than CDCA
[4]
  PM5S concentrations abrogating CDCA-mediated FXR transactivity: ≥ 5 µM
  FXR transactivation relative to vehicle-treated control: 182%
  EC50: > 83 µM
[5]
  CDCA-mediated recruitment of SRC-1 peptide to FXR-LBD: able to inhibit
  recruitment of SRC-1 peptide to FXR-LBD by compound alone: unable to potentiate
[3]
  induction of BSEP gene expression: 160%
  repression of CYP7A1 expression: > 90%
  induction of SHP gene expression: 200%
[14]
  Na+-dependent and Na+-independent influx of taurocholate: reduce
[15]
  taurocholate uptake by NTCP: competitively inhibit
[16]
  efflux of bile acids: reduce the efflux
